Assay results taken from ChEMBL document CHEMBL4033712, “Synthesis and biological evaluation of new C-12(α/β)-(N-) sulfamoyl-phenylamino-14-deoxy-andrographolide derivatives as potent anti-cancer agents” (Bioorg Med Chem Lett, 2017).

How the values were obtained:
Format in all cases: functional
SK-MEL-28 = experiment: Anticancer activity against human SK-MEL-28 cells assessed as cell growth at 10 uM after 48 hrs by sulforhodamine B assay relative to control; conditions: SK-MEL-28, 48 h, read-out: Activity
Method in brief: (§1)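 Single-dose NCI-60 panel screen: compound added at 10 µM and the culture incubated 48 h. The end point was read by protein staining with sulforhodamine B. The value is percent growth of treated cells relative to untreated control cells, reported as a mean graph across the panel.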

CAKI-1 = experiment: Anticancer activity against human Caki1 cells assessed as cell growth at 10 uM after 48 hrs by sulforhodamine B assay relative to control; conditions: CAKI-1, 48 h, read-out: Activity; method in brief: as §1
DU-145 = experiment: Anticancer activity against human DU145 cells assessed as cell growth at 10 uM after 48 hrs by sulforhodamine B assay relative to control; conditions: DU-145, 48 h, read-out: Activity; method in brief: as §1
NCI-H226 = experiment: Anticancer activity against human NCI-H226 cells assessed as cell growth at 10 uM after 48 hrs by sulforhodamine B assay relative to control; conditions: NCI-H226, 48 h, read-out: Activity; method in brief: as §1
IGROV-1 = experiment: Anticancer activity against human IGROV1 cells assessed as cell growth at 10 uM after 48 hrs by sulforhodamine B assay relative to control; conditions: IGROV-1, 48 h, read-out: Activity; method in brief: as §1
HOP-62 = experiment: Anticancer activity against human HOP62 cells assessed as cell growth at 10 uM after 48 hrs by sulforhodamine B assay relative to control; conditions: HOP-62, 48 h, read-out: Activity; method in brief: as §1
LOX IMVI = experiment: Anticancer activity against human LOXIMVI cells assessed as cell growth at 10 uM after 48 hrs by sulforhodamine B assay relative to control; conditions: read-out: Activity; method in brief: as §1
Malme-3M = experiment: Anticancer activity against human MALME-3M cells assessed as cell growth at 10 uM after 48 hrs by sulforhodamine B assay relative to control; conditions: read-out: Activity; method in brief: as §1
HCT-116 = experiment: Anticancer activity against human HCT116 cells assessed as cell growth at 10 uM after 48 hrs by sulforhodamine B assay relative to control; conditions: HCT-116, 48 h, read-out: Activity; method in brief: as §1
SN12C = experiment: Anticancer activity against human SN12C cells assessed as cell growth at 10 uM after 48 hrs by sulforhodamine B assay relative to control; conditions: read-out: Activity; method in brief: as §1
SK-MEL-5 = experiment: Anticancer activity against human SK-MEL-5 cells assessed as cell growth at 10 uM after 48 hrs by sulforhodamine B assay relative to control; conditions: SK-MEL-5, 48 h, read-out: Activity; method in brief: as §1
NCI-H322M = experiment: Anticancer activity against human NCI-H322M cells assessed as cell growth at 10 uM after 48 hrs by sulforhodamine B assay relative to control; conditions: read-out: Activity; method in brief: as §1
U-251 = experiment: Anticancer activity against human U251 cells assessed as cell growth at 10 uM after 48 hrs by sulforhodamine B assay relative to control; conditions: U-251, 48 h, read-out: Activity
Method in brief: (§2)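 NCI-60 single-dose screen: compound added at 10 µM, cultures incubated 48 h. End point by sulforhodamine B protein-binding dye. Value reported as percent growth of treated cells relative to untreated control cells.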

PC-3 = experiment: Anticancer activity against human PC3 cells assessed as cell growth at 10 uM after 48 hrs by sulforhodamine B assay relative to control; conditions: PC-3, 48 h, read-out: Activity; method in brief: as §1
SF-295 = experiment: Anticancer activity against human SF295 cells assessed as cell growth at 10 uM after 48 hrs by sulforhodamine B assay relative to control; conditions: SF-295, 48 h, read-out: Activity; method in brief: as §1
COLO 205 = experiment: Anticancer activity against human COLO205 cells assessed as cell growth at 10 uM after 48 hrs by sulforhodamine B assay relative to control; conditions: COLO 205, 48 h, read-out: Activity; method in brief: as §1
MDA-MB-468 = experiment: Anticancer activity against human MDA-MB-468 cells assessed as cell growth at 10 uM after 48 hrs by sulforhodamine B assay relative to control; conditions: MDA-MB-468, 48 h, read-out: Activity; method in brief: as §1
RXF 393 = experiment: Anticancer activity against human RXF393 cells assessed as cell growth at 10 uM after 48 hrs by sulforhodamine B assay relative to control; conditions: RXF 393, 48 h, read-out: Activity; method in brief: as §1
MCF7 = experiment: Anticancer activity against human MCF7 cells assessed as cell growth at 10 uM after 48 hrs by sulforhodamine B assay relative to control; conditions: MCF7, 48 h, read-out: Activity; method in brief: as §1
OVCAR-5 = experiment: Anticancer activity against human OVCAR5 cells assessed as cell growth at 10 uM after 48 hrs by sulforhodamine B assay relative to control; conditions: OVCAR-5, 48 h, read-out: Activity; method in brief: as §1
EKVX = experiment: Anticancer activity against human EKVX cells assessed as cell growth at 10 uM after 48 hrs by sulforhodamine B assay relative to control; conditions: read-out: Activity; method in brief: as §1
KM12 = experiment: Anticancer activity against human KM12 cells assessed as cell growth at 10 uM after 48 hrs by sulforhodamine B assay relative to control; conditions: KM12, 48 h, read-out: Activity; method in brief: as §1
RPMI-8226 = experiment: Anticancer activity against human RPMI8226 cells assessed as cell growth at 10 uM after 48 hrs by sulforhodamine B assay relative to control; conditions: RPMI-8226, 48 h, read-out: Activity; method in brief: as §1
M14 = experiment: Anticancer activity against human M14 cells assessed as cell growth at 10 uM after 48 hrs by sulforhodamine B assay relative to control; conditions: M14, 48 h, read-out: Activity; method in brief: as §1
MDA-MB-435 = experiment: Anticancer activity against human MDA-MB-435 cells assessed as cell growth at 10 uM after 48 hrs by sulforhodamine B assay relative to control; conditions: MDA-MB-435, 48 h, read-out: Activity; method in brief: as §1
HT-29 = experiment: Anticancer activity against human HT-29 cells assessed as cell growth at 10 uM after 48 hrs by sulforhodamine B assay relative to control; conditions: HT-29, 48 h, read-out: Activity; method in brief: as §1
SW-620 = experiment: Anticancer activity against human SW620 cells assessed as cell growth at 10 uM after 48 hrs by sulforhodamine B assay relative to control; conditions: SW-620, 48 h, read-out: Activity; method in brief: as §2
A549 = experiment: Anticancer activity against human A549/ATCC cells assessed as cell growth at 10 uM after 48 hrs by sulforhodamine B assay relative to control; conditions: A549, 48 h, read-out: Activity; method in brief: as §1
MDA-MB-231 = experiment: Anticancer activity against human MDA-MB-231 cells assessed as cell growth at 10 uM after 48 hrs by sulforhodamine B assay relative to control; conditions: MDA-MB-231, 48 h, read-out: Activity; method in brief: as §1
NCI-H23 = experiment: Anticancer activity against human NCI-H23 cells assessed as cell growth at 10 uM after 48 hrs by sulforhodamine B assay relative to control; conditions: NCI-H23, 48 h, read-out: Activity; method in brief: as §1
NCI-H522 = experiment: Anticancer activity against human NCI-H522 cells assessed as cell growth at 10 uM after 48 hrs by sulforhodamine B assay relative to control; conditions: NCI-H522, 48 h, read-out: Activity; method in brief: as §1

C=C1CC[C@@H]2[C@](C)(COC(C)=O)[C@H](OC(C)=O)CC[C@@]2(C)[C@H]1CC(Nc1ccc(S(=O)(=O)Nc2nccs2)cc1)C1=CCOC1=O (stereo partly specified)
growth at 10 µM (SK-MEL-28): -16.3%
growth at 10 µM (CAKI-1): 55.9%
growth at 10 µM (DU-145): 22.3%
growth at 10 µM (NCI-H226): -14%
growth at 10 µM (IGROV-1): 12.6%
growth at 10 µM (HOP-62): 120%
growth at 10 µM (LOX IMVI): -88.3%
growth at 10 µM (Malme-3M): 0.4%
growth at 10 µM (HCT-116): -30.4%
growth at 10 µM (SN12C): 15.6%
growth at 10 µM (SK-MEL-5): 31.4%
growth at 10 µM (NCI-H322M): 59.9%
growth at 10 µM (U-251): 4.21%
growth at 10 µM (PC-3): 21.8%
growth at 10 µM (SF-295): 73%
growth at 10 µM (COLO 205): -24.6%
growth at 10 µM (MDA-MB-468): -59.9%
growth at 10 µM (RXF 393): -50.6%
growth at 10 µM (MCF7): -21.3%
growth at 10 µM (OVCAR-5): 7.82%
growth at 10 µM (EKVX): 73.4%
growth at 10 µM (KM12): -0.89%
growth at 10 µM (RPMI-8226): -13.3%
growth at 10 µM (M14): 8.12%
growth at 10 µM (MDA-MB-435): -8.31%
growth at 10 µM (HT-29): -42.7%
growth at 10 µM (SW-620): -72.7%
growth at 10 µM (A549): 43.7%
growth at 10 µM (MDA-MB-231): 5.69%
growth at 10 µM (NCI-H23): 38.1%
growth at 10 µM (NCI-H522): -61.9%
